This note sets out measurements from ChEMBL document CHEMBL1149110, “Identification of 2-[2-[2-(5-bromo-2- methoxyphenyl)-ethyl]-3-fluorophenyl]-4,5-dihydro-1H-imidazole (ML00253764), a small molecule melanocortin 4 receptor antagonist that effectively reduces tumor-induced weight loss in a mouse model” (J Med Chem, 2004).

The species entered for one assay is Mus musculus. The assay is described as follows: Functional antagonism measured by inhibition of cAMP production induced by [NDP]-R-MSH in a whole cell assay in mice. The procedure, abridged:
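Whole-cell functional assay measuring inhibition of cAMP production stimulated by [NDP]-α-MSH. Values are averages of at least three measurements, reported ± SD.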

The next assay concerns the target Melanocortin receptor 4 (Mus musculus, UniProt P56450). As to the kind of experiment: Competition binding affinity at mice melanocortin 4 receptor using [125I][NDP]-R-MSH as radioligand in a membrane filtration assay. Type of assay: cell membranes. The procedure, abridged: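 Membrane filtration competition binding at MC4R with 125I-[NDP]-α-MSH as radioligand. Values are averages of at least three measurements, reported ± SD.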

Melanocortin receptor 4, sequence (P56450 whole entry): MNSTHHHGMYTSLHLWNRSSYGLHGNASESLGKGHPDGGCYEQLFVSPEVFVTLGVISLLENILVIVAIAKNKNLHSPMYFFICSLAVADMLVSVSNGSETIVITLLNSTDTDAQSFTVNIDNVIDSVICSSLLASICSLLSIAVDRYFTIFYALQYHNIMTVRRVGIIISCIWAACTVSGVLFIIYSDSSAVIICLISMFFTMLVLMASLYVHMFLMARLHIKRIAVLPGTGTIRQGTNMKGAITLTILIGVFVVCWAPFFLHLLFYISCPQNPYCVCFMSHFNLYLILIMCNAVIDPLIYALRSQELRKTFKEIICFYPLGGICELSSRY

With `COc1ccc(Br)cc1CCc1ccccc1C1=NCCN1`, in the assay filed under Mus musculus, the IC50 turned out to be 450 nM. Further, the Ki on Melanocortin receptor 4 amounted to 39 nM.

For the compound `COc1ccc(Br)cc1CCc1ccccc1C1=NCCCN1`, half-maximal inhibition in the assay listed under Mus musculus (IC50) was put at 280 nM. For the same compound, affinity at Melanocortin receptor 4 was put at a Ki of 220 nM.

Compound `COc1ccc(Br)cc1CCc1c(F)cccc1C1=NCCN1` yielded a Ki on Melanocortin receptor 4 of 160 nM.

As to `COc1ccc(Br)cc1CSc1ccccc1C1=NCCCN1`, half-maximal inhibition in the assay listed under Mus musculus (IC50) required 270 nM. Further, the Ki on Melanocortin receptor 4 was 67 nM.

`Fc1cccc(Cl)c1CSc1ccccc1C1=NCCCN1` yielded a Ki at Melanocortin receptor 4 of 2700 nM.

The compound `Clc1cc(CSc2ccccc2C2=NCCCN2)c(Cl)s1` displayed a Ki on Melanocortin receptor 4 of 2200 nM.

Turning to `Fc1cccc(F)c1CSc1ccccc1C1=NCCCN1`, the Ki at Melanocortin receptor 4 amounted to 15800 nM.
